# According to ChEMBL document CHEMBL1811851, “Identification of a potent, state-dependent inhibitor of Nav1.7 with oral efficacy in the formalin model of persistent pain” (J Med Chem, 2011):
# What was measured:
# [1] = Aqueous solubility of the compound in SIF pH 6.8; format: physicochemical
# [2] = Oral bioavailability in Sprague-Dawley rat at 2 mg/kg; format: ADME, organism-based; conditions: in vivo
# Procedure, shortened: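 Male Sprague-Dawley rats; oral dose 2 mg/kg in 10 mL/kg vehicle (30% hydroxypropyl-β-cyclodextrin pH 2.2 with methanesulfonic acid, or 1% Tween 80/2% HPMC pH 2.2 with HCl), compared with 0.5 mg/kg iv in DMSO.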
# LLC-PK1 [3] = experiment: Apparent permeability of the compound from apical to basolateral direction in pig LLC-PK1 cells expressing human MDR1; format: ADME, cell-based, Sus scrofa
# Procedure, shortened: (§1)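 MDR1-LLC-PK1 pig kidney cells expressing human MDR1; compound at 5 μM with 0.1% BSA; apparent permeability measured apical-to-basolateral and basolateral-to-apical.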
# LLC-PK1 [4] = experiment: Apparent permeability of the compound from basolateral to apical direction in pig LLC-PK1 cells expressing human MDR1; format: ADME, cell-based, Sus scrofa; procedure, shortened: as §1
# [5] = Aqueous solubility of the compound in PBS pH 7.4; format: physicochemical
# [6] = Aqueous solubility of the compound in 0.01 N HCl; format: physicochemical
# [7] = AUC in Sprague-Dawley rat at 0.5 mg/kg, iv; format: ADME, organism-based; set-up: dose 0.5 mg/kg, route intravenous; conditions: plasma
# Procedure, shortened: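 Male Sprague-Dawley rats dosed intravenously at 0.5 mg/kg in 0.5 mL/kg of 100% DMSO; pharmacokinetic parameters derived from plasma exposure.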
# Rattus norvegicus [8] = experiment: Plasma concentration in formalin-induced Sprague-Dawley rat at 30 mg/kg, po by open-field test; format: ADME, organism-based; set-up: dose 30 mg/kg, route oral; conditions: in vivo
# Procedure, shortened: (§2)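 Rats dosed orally 2 h before formalin; plasma sampled right after the formalin test (3 h post-dose) for total drug concentration.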
# Rattus norvegicus [9] = experiment: Plasma concentration in Sprague-Dawley rat at 30 mg/kg, po by open-field test; format: ADME, organism-based; set-up: dose 30 mg/kg, route oral; conditions: in vivo
# Procedure, shortened: (§3)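 Naive rats given oral doses of 3–30 mg/kg (n = 8 per dose), timed so recording began at the same post-dose interval as the formalin test; open-field photobeam beam breaks binned every 5 min and totalled; plasma drug measured; one-way ANOVA with Dunnett's versus vehicle.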
# Rattus norvegicus [10] = experiment: Plasma concentration in formalin-induced Sprague-Dawley rat at 3 mg/kg, po by open-field test; format: ADME, organism-based; set-up: dose 3 mg/kg, route oral; conditions: in vivo; procedure, shortened: as §2
# Rattus norvegicus [11] = experiment: Plasma concentration in Sprague-Dawley rat at 20 mg/kg, po by open-field test; format: ADME, organism-based; set-up: dose 20 mg/kg, route oral; conditions: in vivo; procedure, shortened: as §3
# Rattus norvegicus [12] = experiment: Plasma concentration in formalin-induced Sprague-Dawley rat at 20 mg/kg, po by open-field test; format: ADME, organism-based; set-up: dose 20 mg/kg, route oral; conditions: in vivo; procedure, shortened: as §2
# Plasma = experiment: Unbound plasma concentration in Sprague-Dawley rat at 3 mg/kg, po; format: ADME, organism-based; set-up: dose 3 mg/kg, route oral; conditions: in vivo
# Rattus norvegicus [13] = experiment: Plasma concentration in formalin-induced Sprague-Dawley rat at 10 mg/kg, po by open-field test; format: ADME, organism-based; set-up: dose 10 mg/kg, route oral; conditions: in vivo; procedure, shortened: as §2
# Rattus norvegicus [14] = experiment: Plasma concentration in Sprague-Dawley rat at 3 mg/kg, po by open-field test; format: ADME, organism-based; set-up: dose 3 mg/kg, route oral; conditions: in vivo; procedure, shortened: as §3
# Rattus norvegicus [15] = experiment: Plasma concentration in Sprague-Dawley rat at 10 mg/kg, po by open-field test; format: ADME, organism-based; set-up: dose 10 mg/kg, route oral; conditions: in vivo; procedure, shortened: as §3
solubility [1] [µg/mL],bioavailability [2] [%],Papp (LLC-PK1 [3]) [×10⁻⁶ cm/s],Papp (LLC-PK1 [4]) [×10⁻⁶ cm/s],solubility [5] [µg/mL],solubility [6] [µg/mL],AUC [7] [ng·h/mL],concentration (Rattus norvegicus [8]) [nM],concentration (Rattus norvegicus [9]) [nM],concentration (Rattus norvegicus [10]) [nM],concentration (Rattus norvegicus [11]) [nM],concentration (Rattus norvegicus [12]) [nM],Cp(f) (Plasma) [nM],concentration (Rattus norvegicus [13]) [nM],concentration (Rattus norvegicus [14]) [nM],concentration (Rattus norvegicus [15]) [nM],Structure (SMILES)
86,19,22.2,22.2,15,157,,,,,,,,,,,CC(=O)Nc1cccc(Nc2ncnc(N3CCC(OCc4ccccc4)CC3)n2)c1
,27,,,,,,,,,,,,,,,CC(=O)Nc1cccc(Nc2ncnc(N3CCC(OCc4ccc(C(F)(F)F)cc4)CC3)n2)c1C
31,,29.3,29.3,1,42,126,,,,,,,,,,CC(=O)Nc1cccc(Nc2ncnc(N3CCc4ccccc4C3)n2)c1
110,52,26.1,26.1,11,> 200,,,,,,,,,,,CC(=O)Nc1cccc(Nc2ncnc(N3CCC(Oc4ccccc4)CC3)n2)c1
,67,,,,,,4400,5400,500,2900,3200,14,1400,500,1400,CC(=O)Nc1cccc(Nc2ncnc(N3CCC(OCc4ccc(OC(F)(F)F)cc4)CC3)n2)c1C
